These results are taken from PMC3082393 (Journal of medicinal chemistry, 2011).

The test system of one data set is H460 and T29Kt1 cells. As to the kind of experiment: Structure-activity statements from the cell viability assay. Set-up: species or system human. As to conditions: based on IC50 values of Table 1.
For `O=Cc1cn(CCCOc2ccc(Cl)cc2)c2ccccc12` [Compound 15], the “Antitumor activity (structure-activity statement in words)” value is “retained its activity and selectivity”.

Regarding `CC(C)Cn1cc(C=O)c2ccccc21` [Compound 22], the “Antitumor activity (structure-activity statement in words)” value was “complete or partial loss of activity”. On to `OCc1cn(Cc2ccc(Cl)cc2)c2ccc(F)cc12` [Compound 51, 1-[(4-chlorophenyl)methyl]-5-fluoro-1H-indole-3-methanol], for which the “Antitumor activity (structure-activity statement in words)” value is “best potency”.

On to `Cc1ccc(Cn2cc(CO)c3cc(F)ccc32)cc1` [Compound 55, 1-[(4-methylphenyl)methyl]-5-fluoro-1H-indole-3-methanol], for which the “Antitumor activity (structure-activity statement in words)” value is “best potency”. The same measure, in the same setting: in the case of `OCCc1cn(Cc2ccc(Cl)cc2)c2ccccc12` [Compound 56, 2-[1-[(4-chlorophenyl)methyl]-1H-indole-3-]ethanol] it was “dramatic reduction or complete loss of activity”. On to `OCCCc1cn(Cc2ccccc2)c2ccccc12` [Compound 57], for which the “Antitumor activity (structure-activity statement in words)” value is given as “dramatic reduction or complete loss of activity”.

In the case of `CC(O)c1cn(Cc2ccc(Cl)cc2)c2ccccc12` (stereo not shown) [Compound 58, 1-[1-[(4-chlorophenyl)methyl]-1H-indole-3-] ethanol], the “Antitumor activity (structure-activity statement in words)” value is “dramatic reduction or complete loss of activity”.

`COCc1cn(Cc2ccc(Cl)cc2)c2ccccc12` [Compound 59, 1-[(4-chlorophenyl)methyl]-1H-indole-3-methoxymethane]: the “Antitumor activity (structure-activity statement in words)” value was “dramatic loss of activity”. Turning to `CC(=O)OCc1cn(Cc2ccc(Cl)cc2)c2ccccc12` [Compound 60, 1-[(4-chlorophenyl)methyl]-1H-indole-3-methyl acetate], the “Antitumor activity (structure-activity statement in words)” value was “equipotent to compound 35”. Consider `O=C(O)c1cn(Cc2ccccc2)c2ccccc12` [Compound 62], for which the “Antitumor activity (structure-activity statement in words)” value is recorded as “dramatic reduction or complete loss of activity”. Turning to `O=C(O)c1cn(Cc2ccc(Cl)cc2)c2ccccc12` [Compound 63, 1-[(4-chlorophenyl)methyl]-1H-indole-3-carboxylic acid], the “Antitumor activity (structure-activity statement in words)” value is on record as “dramatic reduction or complete loss of activity”. `Cc1cn(Cc2ccc(Cl)cc2)c2ccccc12` [Compound 66, 1-[(4-chlorophenyl)methyl]-1H-indole-3-methane]: the “Antitumor activity (structure-activity statement in words)” value is “dramatic reduction or complete loss of activity”.

`Clc1cccc(Cn2cc(Cc3cn(Cc4cccc(Cl)c4)c4ccccc34)c3ccccc32)c1` [Compound 68, bis[1-[(3-chlorophenyl)methyl]-1H-indole-3-]methane]: the “Antitumor activity (structure-activity statement in words)” value was “complete loss of antitumor activity”. With `Brc1cccc(Cn2cc(Cc3cn(Cc4cccc(Br)c4)c4ccccc34)c3ccccc32)c1` [Compound 69, bis[1-[(3-bromophenyl)methyl]-1H-indole-3-]methane], the “Antitumor activity (structure-activity statement in words)” value is “complete loss of antitumor activity”.

The next data set has as its system phosphorylation of the CTD of RNA polymerase II.
Assay: not given
The conditions noted are these: cited from earlier work.
For the compound `O=Cc1cn(Cc2ccc(Cl)cc2)c2ccccc12` [Oncrasin-1, 1-[(4-chlorophenyl)methyl]-1H-indole-3-carboxaldehyde], the “CTD phosphorylation in sensitive cancer cell lines” value is listed as “suppressed phosphorylation”.

The next data set has as its system cancer cells that were highly susceptible to oncrasin-1.
Assay: not given
As to conditions: cancer cells highly susceptible to oncrasin-1; cited from earlier work.
For `OCc1c[nH]c2ccccc12` [indole-3-carbinol], the Antitumor activity entry was “did not have observable antitumor activity”.

In the next data set the test system is CDK9.
Assay: not given
As to conditions: ref Our previous study; cited from earlier work.
As to `O=Cc1cn(Cc2ccc(Cl)cc2)c2ccccc12` [Oncrasin-1, 1-[(4-chlorophenyl)methyl]-1H-indole-3-carboxaldehyde], the “Direct inhibitory effect on CDK9” value is “moderate”.

The next data set concerns T29 and T29Kt1 cells. The data set can be described thus: Levels of compound 34 in cells after treatment. It counts as cell-based. As to conditions: 10 μM, all time points up to 5 h after treatment, normalized with protein amount. The procedure, abridged:
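T29 and T29Kt1 cells at 80–90% confluence were given 10 μM test compound and collected by trypsin at time points up to 5 h. After a PBS wash, cells were lysed (M-PER) and homogenised, and supernatant protein was measured by BCA. Supernatant was deproteinised with 2 volumes of acetonitrile, spun at 4°C and concentrated under nitrogen. Drug was quantified by C18 HPLC (acetonitrile/water gradient, 230 nm) against an indole-methanol internal standard, then normalised to protein.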
Turning to `OCc1cn(Cc2cccc(Cl)c2)c2ccccc12` [Compound 34, 1-[(3-chlorophenyl)methyl]-1H-indole-3-methanol], the “Level of compound in T29 cells relative to T29Kt1 cells” value is “twice”.

The subject of a further data set is CDK7.
Assay: not given
The conditions noted are these: ref Our previous study; cited from earlier work.
Consider `O=Cc1cn(Cc2ccc(Cl)cc2)c2ccccc12` [Oncrasin-1, 1-[(4-chlorophenyl)methyl]-1H-indole-3-carboxaldehyde], for which the “Direct inhibitory effect on CDK7” value was “moderate”.
